Activity calls are given as the source filed them.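 The calls were made as follows: active = a clear dose-dependent boost of the acetylcholine calcium response in rat M2 cells, with a fitted potency; inactive = the rest.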

Results on 9 compounds are retold here after PubChem BioAssay AID588748 (Vanderbilt Specialized Chemistry Center, 2011).

For the experiment, the target named is Muscarinic acetylcholine receptor M2 (Rattus norvegicus) (UniProt P10980). Put plainly: potentiation of ACh at rat M2 – CHO Gqi5 cells, calcium fluorescence, counter-screen for M4 PAM project, dose response (AID 588748). As to conditions: CHO rM2/Gqi5 calcium mobilization, PAM mode, FDSS. The method in brief: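 Material: rat M2/Gqi5 CHO cells; reagent: acetylcholine at EC20, followed by acetylcholine at EC80; times: compound 144 s before EC20 ACh, EC80 ACh 86 s later, 37 °C; detection: Fluo-4 fluorescence of calcium mobilization; measure: EC50 and percent ACh max response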
Sequence of Muscarinic acetylcholine receptor M2 (Rattus norvegicus) (P10980 whole entry, looked up): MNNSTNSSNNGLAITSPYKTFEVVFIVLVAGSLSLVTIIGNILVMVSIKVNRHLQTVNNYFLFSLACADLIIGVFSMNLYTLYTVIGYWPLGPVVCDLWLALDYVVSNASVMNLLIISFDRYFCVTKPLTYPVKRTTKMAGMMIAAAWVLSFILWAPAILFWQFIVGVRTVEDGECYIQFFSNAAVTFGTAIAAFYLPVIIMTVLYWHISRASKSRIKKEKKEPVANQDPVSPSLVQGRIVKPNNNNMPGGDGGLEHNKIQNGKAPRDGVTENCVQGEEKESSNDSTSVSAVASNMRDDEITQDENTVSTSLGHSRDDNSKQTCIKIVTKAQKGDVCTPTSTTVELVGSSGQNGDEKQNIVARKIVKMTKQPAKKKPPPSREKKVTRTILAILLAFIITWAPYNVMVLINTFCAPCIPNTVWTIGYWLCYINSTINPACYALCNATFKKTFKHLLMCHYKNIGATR

On to `Cc1nc2sc(C(=O)NC3CC3)c(N)c2c(C)c1Cl`, for which the EC50 – broadly, the concentration that produces a half-maximal response – was 640 nM.
As to `Cc1nc2sc(C(=O)NCc3ccncn3)c(N)c2c(C)c1Cl`, where the note is “at 30 µM (top of the series)”, the “percent of ACh max response” value was “inactive”.
Still for that read-out and setting: the entry for `Cc1nc2sc(C(=O)NCc3nccs3)c(N)c2c(C)c1Cl` is “inactive”.
In the case of `Cc1nc2sc(C(=O)NCc3ccccc3)c(N)c2c(C)c1Cl`, the “percent of ACh max response” value (at 37.4 µM (top of the series)) is “inactive”.
Consider `Cc1nc2sc(C(=O)NCc3ccncc3)c(N)c2c(C)c1Cl`, for which the “percent of ACh max response” value (at 45.3 µM (top of the series)) is “inactive”.
Same read-out and setting: then `Cc1nc2sc(C(=O)NCc3cccnc3)c(N)c2c(C)c1Cl`, with “inactive”.
With `Cc1nc2sc(C(=O)NCc3cccc(F)c3F)c(N)c2c(C)c1Cl`, the “percent of ACh max response” value (at 30 µM (top of the series)) is “inactive”.
Take `Cc1nc2sc(C(=O)NCc3ccc4c(c3)OCO4)c(N)c2c(C)c1Cl`: the “percent of ACh max response” value (at 36.8 µM (top of the series)) is “inactive”.
Regarding `Cc1nc2sc(C(=O)NCCc3ccncc3)c(N)c2c(C)c1Cl`, for the setting “at 30 µM (top of the series)”, the “percent of ACh max response” value was “inactive”.
